Source: ChEMBL document CHEMBL4627345, “Anti-inflammatory effect and inhibition of nitric oxide production by targeting COXs and iNOS enzymes with the 1,2-diphenylbenzimidazole pharmacophore” (Bioorg Med Chem, 2020)
The source made the active and inactive calls. The rule behind the calls is not given here.

Assays:
[1] = target: T1, Prostaglandin G/H synthase 1 (Bos taurus) (UniProt O62664); test: Inhibition of bovine COX1 at 100 uM using arachidonic acid as substrate preincubated for 5 mins followed by substrate addition and measured after 5 mins by […]-based fluorescence assay relative to control
T1 sequence (whole entry): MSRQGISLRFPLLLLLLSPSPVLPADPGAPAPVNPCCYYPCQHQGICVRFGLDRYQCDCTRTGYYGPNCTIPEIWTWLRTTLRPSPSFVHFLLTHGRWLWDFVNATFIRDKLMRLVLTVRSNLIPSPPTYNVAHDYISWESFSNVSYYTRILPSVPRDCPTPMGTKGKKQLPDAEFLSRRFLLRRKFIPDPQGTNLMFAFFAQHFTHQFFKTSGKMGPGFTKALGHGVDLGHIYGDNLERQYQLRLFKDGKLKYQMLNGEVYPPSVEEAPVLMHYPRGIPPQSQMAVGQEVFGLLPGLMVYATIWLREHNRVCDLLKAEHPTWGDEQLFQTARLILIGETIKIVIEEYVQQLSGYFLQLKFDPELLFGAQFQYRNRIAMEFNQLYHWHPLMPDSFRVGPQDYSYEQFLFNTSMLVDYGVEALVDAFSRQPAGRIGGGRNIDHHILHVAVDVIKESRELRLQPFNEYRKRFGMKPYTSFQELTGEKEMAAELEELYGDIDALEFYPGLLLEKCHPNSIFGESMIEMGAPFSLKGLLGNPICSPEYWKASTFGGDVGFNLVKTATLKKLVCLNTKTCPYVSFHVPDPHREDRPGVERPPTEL
In short: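 Bovine COX-1 preincubated 5 min in buffer with compound (100 µM) or SC-560 as reference. ADHP and arachidonic acid then added, and resorufin fluorescence read after 5 min (ex 530–540 / em 585–595 nm). Resorufin arises from ADHP reacting with the COX-derived PGG2.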

[2] = tested on: RAW264.7; test: Cytotoxicity against mouse RAW264.7 cells assessed as reduction in cell viability at 500 uM measured after 24 hrs by MTT assay; format: cell-based; settings: raw264.7, 24 h
In short: (§1)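 RAW 264.7 murine macrophages grown in RPMI-1640 with 10% heat-inactivated FBS at 37 °C, 5% CO2. Cells seeded at 4 x10^4 per well and exposed 24 h to 0–500 µM compound (DMSO 0.2% final). Medium replaced with 0.5 mg/mL MTT for 4 h, formazan dissolved in isopropanol, absorbance read at 570 nm. Triplicates in three independent experiments.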

[3] = Cytotoxicity against mouse RAW264.7 cells assessed as cell viability at 100 uM measured after 24 hrs by MTT assay relative to control; format: cell-based; settings: read-out: Activity; in short: as §1
[4] = Selectivity index, ratio of inhibition of human recombinant COX-2 at 100 uM to inhibition of bovine COX-1 at 100 uM
In short: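 SI is COX-2/COX-1 activity ratio. Percent inhibition at 100 µM: human recombinant COX-2 (15 min preincubation) and bovine COX-1 (5 min preincubation). Fluorometric ADHP/arachidonic acid read-out after 5 min.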

[5] = tested on: Rattus norvegicus; test: Antiinflammatory activity in Wistar rat assessed as inhibition of carrageenan-induced paw edema formation at 100 mg/kg, po administered 1 hr before carrageenan stimulation and measured after up to 6 hrs relative to control; format: functional
In short: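 Male Wistar rats (250–300 g), N = 5 per group, dosed orally 1 h before 0.1 mL of 1% carrageenan in physiological saline was injected into the right paw. Paw volume was read by plethysmometer at 0, 1, 2, 3, 4, 5 and 6 h. Edema was taken as the right-minus-left paw volume difference. % inhibition = (untreated − treated)/untreated × 100 at each time point.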

[6] = target: T2, Prostaglandin G/H synthase 2 (Homo sapiens, UniProt P35354); test: Inhibition of human recombinant COX-2 using arachidonic acid as substrate preincubated for 15 mins followed by substrate addition and measured after 5 mins by […]-based fluorescence assay
T2 sequence (P35354 whole entry): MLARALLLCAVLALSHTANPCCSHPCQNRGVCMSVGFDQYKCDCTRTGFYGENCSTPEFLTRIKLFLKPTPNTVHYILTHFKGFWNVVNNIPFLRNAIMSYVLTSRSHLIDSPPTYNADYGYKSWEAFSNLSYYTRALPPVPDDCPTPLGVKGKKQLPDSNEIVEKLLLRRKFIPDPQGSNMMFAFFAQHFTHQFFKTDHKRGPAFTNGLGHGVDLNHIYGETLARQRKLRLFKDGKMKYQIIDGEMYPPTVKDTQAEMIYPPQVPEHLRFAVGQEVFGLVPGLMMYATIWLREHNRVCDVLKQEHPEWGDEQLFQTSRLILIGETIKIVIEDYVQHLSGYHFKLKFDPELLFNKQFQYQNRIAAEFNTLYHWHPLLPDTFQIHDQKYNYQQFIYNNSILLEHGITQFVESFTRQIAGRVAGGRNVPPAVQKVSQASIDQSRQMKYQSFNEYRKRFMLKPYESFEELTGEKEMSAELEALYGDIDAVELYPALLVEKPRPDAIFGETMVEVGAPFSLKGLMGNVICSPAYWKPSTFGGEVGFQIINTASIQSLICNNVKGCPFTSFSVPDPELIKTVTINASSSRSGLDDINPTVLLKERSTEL
In short: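 Human recombinant COX-2 preincubated 15 min in buffer with compound (100 µM) or DuP-697 as reference. ADHP and arachidonic acid then added, and resorufin fluorescence read after 5 min (ex 530–540 / em 585–595 nm).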

[7] = target: T3, Nitric oxide synthase, inducible (Mus musculus) (UniProt P29477); test: Inhibition of iNOS in mouse macrophages assessed as reduction in LPS-induced nitric oxide production at 100 uM incubated for overnight by griess assay relative to control
T3 sequence (whole entry): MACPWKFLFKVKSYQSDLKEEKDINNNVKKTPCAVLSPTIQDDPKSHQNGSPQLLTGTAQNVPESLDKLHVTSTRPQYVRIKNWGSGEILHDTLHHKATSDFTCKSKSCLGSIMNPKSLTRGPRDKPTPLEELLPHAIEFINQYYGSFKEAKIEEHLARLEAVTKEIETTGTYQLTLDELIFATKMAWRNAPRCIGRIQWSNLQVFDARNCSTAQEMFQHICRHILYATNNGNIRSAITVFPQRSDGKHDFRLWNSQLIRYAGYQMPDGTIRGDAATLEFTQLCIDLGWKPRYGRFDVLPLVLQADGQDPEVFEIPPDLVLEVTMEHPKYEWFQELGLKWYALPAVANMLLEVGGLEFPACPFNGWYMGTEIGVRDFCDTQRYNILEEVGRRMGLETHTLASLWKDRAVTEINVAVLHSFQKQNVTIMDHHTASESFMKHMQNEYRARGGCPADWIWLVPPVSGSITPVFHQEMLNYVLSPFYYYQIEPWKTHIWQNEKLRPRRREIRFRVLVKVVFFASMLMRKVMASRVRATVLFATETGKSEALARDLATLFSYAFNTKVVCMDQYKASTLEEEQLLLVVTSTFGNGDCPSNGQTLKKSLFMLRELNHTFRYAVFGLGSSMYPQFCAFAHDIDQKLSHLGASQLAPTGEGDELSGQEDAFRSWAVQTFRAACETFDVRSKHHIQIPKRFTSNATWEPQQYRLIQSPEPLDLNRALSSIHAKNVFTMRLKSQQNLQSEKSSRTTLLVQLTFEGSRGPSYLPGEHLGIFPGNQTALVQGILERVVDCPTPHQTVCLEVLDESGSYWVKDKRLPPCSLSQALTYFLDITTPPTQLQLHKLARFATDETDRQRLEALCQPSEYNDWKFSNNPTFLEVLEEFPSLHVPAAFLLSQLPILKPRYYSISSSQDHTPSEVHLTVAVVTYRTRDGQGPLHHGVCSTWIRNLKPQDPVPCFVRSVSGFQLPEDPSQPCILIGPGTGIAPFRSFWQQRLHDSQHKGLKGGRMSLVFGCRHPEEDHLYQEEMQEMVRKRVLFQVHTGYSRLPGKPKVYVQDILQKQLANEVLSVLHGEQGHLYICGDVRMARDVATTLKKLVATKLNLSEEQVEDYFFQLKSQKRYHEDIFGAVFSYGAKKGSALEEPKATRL
In short: (§2)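 Murine macrophages seeded at 4 x10^4 per well with compound at 50 or 100 µM, with or without LPS (100 ng/mL), overnight under standard conditions. Supernatant mixed 1:1 with Griess reagent and read at 570 nm. Nitrite quantified from a NaNO2 standard curve. Triplicates in three independent experiments.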

[8] = target: T3, Nitric oxide synthase, inducible (Mus musculus); test: Inhibition of iNOS in mouse macrophages assessed as reduction in LPS-induced nitric oxide production at 50 uM incubated for overnight by griess assay relative to control; in short: as §2
[9] = Cytotoxicity against mouse RAW264.7 cells assessed as cell viability at 500 uM measured after 24 hrs by MTT assay relative to control; format: cell-based; settings: read-out: Activity; in short: as §1

O=[N+]([O-])c1ccc(-n2c(-c3ccccc3)nc3ccccc32)cc1
inhibition [1]: 40.6%
Activity [2]: Toxic
viability at 24 h, 100 µM [3]: > 90%
Selectivity Index [4]: 1.05
inhibition [5]: Active
IC50 [6]: 162 µM
inhibition [7]: 44%
inhibition [8]: 38.1%

O=[N+]([O-])c1ccc(-n2c(-c3ccc(Cl)cc3)nc3ccccc32)cc1
inhibition [1]: 17.6%
Activity [2]: Toxic
viability at 24 h, 100 µM [3]: > 90%
Selectivity Index [4]: 1.37
inhibition [5]: Active
inhibition [7]: 53.9%
inhibition [8]: 53.2%

Nc1ccc(-c2nc3ccccc3n2-c2ccc(N)cc2)cc1
inhibition [1]: 29.7%
viability at 24 h, 500 µM [9]: ≥ 80%
viability at 24 h, 100 µM [3]: > 90%
Selectivity Index [4]: 1.55
inhibition [5]: Active
IC50 [6]: 173 µM
inhibition [7]: 44.1%
inhibition [8]: 42.5%

Nc1ccc(-n2c(-c3ccc(Br)cc3)nc3ccccc32)cc1
inhibition [1]: 62.3%
viability at 24 h, 500 µM [9]: ≥ 80%
viability at 24 h, 100 µM [3]: > 90%
Selectivity Index [4]: 0.11
inhibition [5]: Active
inhibition [7]: 74.2%
inhibition [8]: 62.5%

N#Cc1ccc(-c2nc3ccccc3n2-c2ccc([N+](=O)[O-])cc2)cc1
inhibition [1]: 29%
Activity [2]: Toxic
viability at 24 h, 100 µM [3]: > 90%
Selectivity Index [4]: 1.63
inhibition [5]: Active
inhibition [7]: 46%
inhibition [8]: 24.4%

CC(C)Cc1ccc(C(C)C(=O)O)cc1 (centres undefined) [IBUPROFEN]
inhibition [1]: 56.6%
inhibition in vivo at 100 mg/kg [5]: 42%
inhibition [7]: 83.7%
inhibition [8]: 82.1%

CC(=O)Nc1ccc(-c2nc3ccccc3n2-c2ccc(NC(C)=O)cc2)cc1
inhibition [1]: 59.5%
viability at 24 h, 100 µM [3]: > 90%
Selectivity Index [4]: 0.53
inhibition [5]: Active
inhibition [7]: 15.3%
inhibition [8]: 10.1%

O=C(O)c1ccc(-c2nc3ccccc3n2-c2ccc([N+](=O)[O-])cc2)cc1
inhibition [1]: 31%
Activity [2]: Toxic
viability at 24 h, 100 µM [3]: > 90%
Selectivity Index [4]: 1.06
inhibition [5]: Active
inhibition [7]: 46.2%
inhibition [8]: 32.6%

O=[N+]([O-])c1ccc(-c2nc3ccccc3n2-c2ccc([N+](=O)[O-])cc2)cc1
inhibition [1]: 29.3%
viability at 24 h, 500 µM [9]: ≤ 90%
viability at 24 h, 100 µM [3]: ≤ 90%
Selectivity Index [4]: 1.63
inhibition in vivo at 100 mg/kg [5]: 42%
inhibition [7]: 33.8%
inhibition [8]: 22.4%

O=[N+]([O-])c1ccc(-n2c(-c3ccc(Br)cc3)nc3ccccc32)cc1
inhibition [1]: 18.3%
Activity [2]: Toxic
viability at 24 h, 100 µM [3]: > 90%
Selectivity Index [4]: 2.77
inhibition in vivo at 100 mg/kg [5]: 42%
IC50 [6]: 102 µM
inhibition [7]: 45.8%
inhibition [8]: 46.5%

Cc1ccc(-c2ncc(Cl)cc2-c2ccc(S(C)(=O)=O)cc2)cn1 [ETORICOXIB]
inhibition [1]: 23.4%
Selectivity Index [4]: 2.68
inhibition in vivo at 100 mg/kg [5]: 35%
inhibition [7]: 87.3%
inhibition [8]: 79.8%

Nc1ccc(-n2c(-c3ccc(Cl)cc3)nc3ccccc32)cc1
inhibition [1]: 39%
viability at 24 h, 500 µM [9]: ≥ 80%
viability at 24 h, 100 µM [3]: > 90%
Selectivity Index [4]: 1.15
inhibition [5]: Active
IC50 [6]: 193 µM
inhibition [7]: 52.2%
inhibition [8]: 24.9%

CC(=O)Nc1ccc(-n2c(-c3ccc(Br)cc3)nc3ccccc32)cc1
inhibition [1]: 48.7%
viability at 24 h, 100 µM [3]: > 90%
Selectivity Index [4]: 0.58
inhibition [5]: Active
inhibition [7]: 83.6%
inhibition [8]: 77.3%

CC(=O)Nc1ccc(-n2c(-c3ccc(Cl)cc3)nc3ccccc32)cc1
inhibition [1]: 47.4%
viability at 24 h, 100 µM [3]: > 90%
Selectivity Index [4]: 0.51
inhibition [5]: Active
inhibition [7]: 86.4%
inhibition [8]: 75.9%
